Results: ChEMBL document CHEMBL3045504, “Activity of 1,4-benzoquinones against formosan subterranean termites (Coptotermes formosanus)” (2008)

How the values were obtained:
Type in all cases: functional
Coptotermes formosanus [1] = experiment: Termiticidal activity against Coptotermes formosanus placed on 0.001 % wt/wt compound treated filter paper assessed as termite mortality measured 17 days post compound exposure
Outline: (§1)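 Treated filter paper disks moistened with 100 µL water; 20 C. formosanus workers (third instar or greater) plus 1 soldier per dish from field colonies kept on spruce, ca. 100% RH, 26.6 °C. Daily mortality scored for 3 weeks; cumulative percent mortality from four replicates, each a different colony; water-only controls; ANOVA, protected Fisher LSD (P < 0.05) after arcsine square-root transform.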

Coptotermes formosanus [2] = experiment: Termiticidal activity against Coptotermes formosanus placed on 0.01 % wt/wt compound treated filter paper assessed as termite mortality measured 17 days post compound exposure; outline: as §1
Coptotermes formosanus [3] = experiment: Termiticidal activity against Coptotermes formosanus placed on 0.05 % wt/wt compound treated filter paper assessed as termite mortality measured 17 days post compound exposure; outline: as §1
Coptotermes formosanus [4] = experiment: Termiticidal activity against Coptotermes formosanus placed on 0.1 % wt/wt compound treated filter paper assessed as termite mortality measured 17 days post compound exposure; outline: as §1
Coptotermes formosanus [5] = experiment: Termiticidal activity against Coptotermes formosanus placed on 0.5 % wt/wt compound treated filter paper assessed as termite mortality measured 17 days post compound exposure; outline: as §1
Coptotermes formosanus [6] = experiment: Termiticidal activity against Coptotermes formosanus placed on 0.001 % wt/wt compound treated filter paper assessed as termite mortality measured 13 days post compound exposure; outline: as §1
Coptotermes formosanus [7] = experiment: Termiticidal activity against Coptotermes formosanus placed on 0.01 % wt/wt compound treated filter paper assessed as termite mortality measured 13 days post compound exposure; outline: as §1
Coptotermes formosanus [8] = experiment: Termiticidal activity against Coptotermes formosanus placed on 0.05 % wt/wt compound treated filter paper assessed as termite mortality measured 13 days post compound exposure; outline: as §1
Coptotermes formosanus [9] = experiment: Termiticidal activity against Coptotermes formosanus placed on 0.1 % wt/wt compound treated filter paper assessed as termite mortality measured 13 days post compound exposure; outline: as §1
Coptotermes formosanus [10] = experiment: Termiticidal activity against Coptotermes formosanus placed on 0.5 % wt/wt compound treated filter paper assessed as termite mortality measured 13 days post compound exposure; outline: as §1
Coptotermes formosanus [11] = experiment: Termiticidal activity against Coptotermes formosanus placed on 0.001 % wt/wt compound treated filter paper assessed as termite mortality measured 11 days post compound exposure; outline: as §1
Coptotermes formosanus [12] = experiment: Termiticidal activity against Coptotermes formosanus placed on 0.01 % wt/wt compound treated filter paper assessed as termite mortality measured 11 days post compound exposure; outline: as §1
Coptotermes formosanus [13] = experiment: Termiticidal activity against Coptotermes formosanus placed on 0.05 % wt/wt compound treated filter paper assessed as termite mortality measured 11 days post compound exposure; outline: as §1
Coptotermes formosanus [14] = experiment: Termiticidal activity against Coptotermes formosanus placed on 0.1 % wt/wt compound treated filter paper assessed as termite mortality measured 11 days post compound exposure; outline: as §1
Coptotermes formosanus [15] = experiment: Termiticidal activity against Coptotermes formosanus placed on 0.001 % wt/wt compound treated filter paper assessed as termite mortality measured 9 days post compound exposure; outline: as §1
Coptotermes formosanus [16] = experiment: Termiticidal activity against Coptotermes formosanus placed on 0.01 % wt/wt compound treated filter paper assessed as termite mortality measured 9 days post compound exposure; outline: as §1
Coptotermes formosanus [17] = experiment: Termiticidal activity against Coptotermes formosanus placed on 0.05 % wt/wt compound treated filter paper assessed as termite mortality measured 9 days post compound exposure; outline: as §1
Coptotermes formosanus [18] = experiment: Termiticidal activity against Coptotermes formosanus placed on 0.1 % wt/wt compound treated filter paper assessed as termite mortality measured 9 days post compound exposure; outline: as §1
Coptotermes formosanus [19] = experiment: Termiticidal activity against Coptotermes formosanus placed on 0.5 % wt/wt compound treated filter paper assessed as termite mortality measured 9 days post compound exposure; outline: as §1
Coptotermes formosanus [20] = experiment: Termiticidal activity against Coptotermes formosanus placed on 0.001 % wt/wt compound treated filter paper assessed as termite mortality measured 6 days post compound exposure; outline: as §1
Coptotermes formosanus [21] = experiment: Termiticidal activity against Coptotermes formosanus placed on 0.01 % wt/wt compound treated filter paper assessed as termite mortality measured 6 days post compound exposure; outline: as §1
Coptotermes formosanus [22] = experiment: Termiticidal activity against Coptotermes formosanus placed on 0.05 % wt/wt compound treated filter paper assessed as termite mortality measured 6 days post compound exposure; outline: as §1
Coptotermes formosanus [23] = experiment: Termiticidal activity against Coptotermes formosanus placed on 0.1 % wt/wt compound treated filter paper assessed as termite mortality measured 6 days post compound exposure; outline: as §1
Coptotermes formosanus [24] = experiment: Termiticidal activity against Coptotermes formosanus placed on 0.5 % wt/wt compound treated filter paper assessed as termite mortality measured 6 days post compound exposure; outline: as §1
Coptotermes formosanus [25] = experiment: Termiticidal activity against Coptotermes formosanus placed on 1 % wt/wt compound treated filter paper assessed as termite mortality measured 21 days post compound exposure
Coptotermes formosanus [26] = experiment: Termiticidal activity against Coptotermes formosanus placed on 1 % wt/wt compound treated filter paper assessed as termite mortality measured 11 days post compound exposure
Coptotermes formosanus [27] = experiment: Termiticidal activity against Coptotermes formosanus placed on 1 % wt/wt compound treated filter paper assessed as termite mortality measured 3 days post compound exposure
Coptotermes formosanus [28] = experiment: Termiticidal activity against Coptotermes formosanus placed on 0.5 % wt/wt compound treated filter paper assessed as termite mortality measured 21 days post compound exposure; outline: as §1
Coptotermes formosanus [29] = experiment: Termiticidal activity against Coptotermes formosanus placed on 0.5 % wt/wt compound treated filter paper assessed as termite mortality measured 11 days post compound exposure; outline: as §1
Coptotermes formosanus [30] = experiment: Antifeedant activity against Coptotermes formosanus placed on 1 % wt/wt compound treated filter paper assessed as filter paper consumption measured 21 days post compound exposure (reference value: 15.9 +/- 10.4 mg)
Coptotermes formosanus [31] = experiment: Termiticidal activity against Coptotermes formosanus placed on 0.001 % wt/wt compound treated filter paper assessed as termite mortality measured 21 days post compound exposure; outline: as §1
Coptotermes formosanus [32] = experiment: Termiticidal activity against Coptotermes formosanus placed on 0.01 % wt/wt compound treated filter paper assessed as termite mortality measured 21 days post compound exposure; outline: as §1
Coptotermes formosanus [33] = experiment: Termiticidal activity against Coptotermes formosanus placed on 0.05 % wt/wt compound treated filter paper assessed as termite mortality measured 21 days post compound exposure; outline: as §1
Coptotermes formosanus [34] = experiment: Termiticidal activity against Coptotermes formosanus placed on 0.1 % wt/wt compound treated filter paper assessed as termite mortality measured 21 days post compound exposure; outline: as §1
Coptotermes formosanus [35] = experiment: Antifeedant activity against Coptotermes formosanus placed on 0.001 % wt/wt compound treated filter paper assessed as filter paper consumption measured 21 days post compound exposure (reference value: 113.2 +/- 11.9 mg)
Coptotermes formosanus [36] = experiment: Antifeedant activity against Coptotermes formosanus placed on 0.01 % wt/wt compound treated filter paper assessed as filter paper consumption measured 21 days post compound exposure (reference value: 113.2 +/- 11.9 mg)
Coptotermes formosanus [37] = experiment: Antifeedant activity against Coptotermes formosanus placed on 0.05 % wt/wt compound treated filter paper assessed as filter paper consumption measured 21 days post compound exposure (reference value: 113.2 +/- 11.9 mg)
Coptotermes formosanus [38] = experiment: Antifeedant activity against Coptotermes formosanus placed on 0.1 % wt/wt compound treated filter paper assessed as filter paper consumption measured 21 days post compound exposure (reference value: 113.2 +/- 11.9 mg)
Coptotermes formosanus [39] = experiment: Antifeedant activity against Coptotermes formosanus placed on 0.5 % wt/wt compound treated filter paper assessed as filter paper consumption measured 21 days post compound exposure (reference value: 113.2 +/- 11.9 mg)
Coptotermes formosanus [40] = experiment: Antifeedant activity against Coptotermes formosanus placed on 0.5 % wt/wt compound treated filter paper assessed as filter paper consumption measured 21 days post compound exposure (reference value: 78.2 +/- 26.7 mg)
Coptotermes formosanus [41] = experiment: Antifeedant activity against Coptotermes formosanus placed on 1 % wt/wt compound treated filter paper assessed as filter paper consumption measured 21 days post compound exposure (reference value: 85 +/- 15.1 mg)
Coptotermes formosanus [42] = experiment: Antifeedant activity against Coptotermes formosanus placed on 0.001 % wt/wt compound treated filter paper assessed as filter paper consumption measured 21 days post compound exposure (reference value: 78.2 +/- 26.7 mg)
Coptotermes formosanus [43] = experiment: Antifeedant activity against Coptotermes formosanus placed on 0.01 % wt/wt compound treated filter paper assessed as filter paper consumption measured 21 days post compound exposure (reference value: 78.2 +/- 26.7 mg)
Coptotermes formosanus [44] = experiment: Antifeedant activity against Coptotermes formosanus placed on 0.05 % wt/wt compound treated filter paper assessed as filter paper consumption measured 21 days post compound exposure (reference value: 78.2 +/- 26.7 mg)
Coptotermes formosanus [45] = experiment: Antifeedant activity against Coptotermes formosanus placed on 0.1 % wt/wt compound treated filter paper assessed as filter paper consumption measured 21 days post compound exposure (reference value: 78.2 +/- 26.7 mg)

Row | SMILES | mortality (Coptotermes formosanus [1]) | mortality (Coptotermes formosanus [2]) | mortality (Coptotermes formosanus [3]) | mortality (Coptotermes formosanus [4]) | mortality (Coptotermes formosanus [5]) | mortality (Coptotermes formosanus [6]) | mortality (Coptotermes formosanus [7]) | mortality (Coptotermes formosanus [8]) | mortality (Coptotermes formosanus [9]) | mortality (Coptotermes formosanus [10]) | mortality (Coptotermes formosanus [11]) | mortality (Coptotermes formosanus [12]) | mortality (Coptotermes formosanus [13]) | mortality (Coptotermes formosanus [14]) | mortality (Coptotermes formosanus [15]) | mortality (Coptotermes formosanus [16]) | mortality (Coptotermes formosanus [17]) | mortality (Coptotermes formosanus [18]) | mortality (Coptotermes formosanus [19]) | mortality (Coptotermes formosanus [20]) | also measured
1 | COC1=C(OC)C(=O)C(C)=C(C)C1=O [Aurantiogliocladin] | 0% | 0% | 0% | 0% | 0% | 0% | 0% | 0% | 0% | 0% | 0% | 0% | 0% | 0% | 0% | 0% | 0% | 0% | 0% | 0% | mortality (Coptotermes formosanus [21]): 0%; mortality (Coptotermes formosanus [22]): 0%; mortality (Coptotermes formosanus [23]): 0%; mortality (Coptotermes formosanus [24]): 0%; mortality (Coptotermes formosanus [25]): 100%; mortality (Coptotermes formosanus [26]): 100%; mortality (Coptotermes formosanus [27]): 100%; mortality (Coptotermes formosanus [28]): 0%; mortality (Coptotermes formosanus [29]): 0%; Activity (Coptotermes formosanus [30]): 0.1 mg; mortality (Coptotermes formosanus [31]): 0%; mortality (Coptotermes formosanus [32]): 1.7%; mortality (Coptotermes formosanus [33]): 5%; mortality (Coptotermes formosanus [34]): 0%; Activity (Coptotermes formosanus [35]): 136.2 mg; Activity (Coptotermes formosanus [36]): 86.6 mg; Activity (Coptotermes formosanus [37]): 48.6 mg; Activity (Coptotermes formosanus [38]): 107.7 mg; Activity (Coptotermes formosanus [39]): 52.4 mg
2 | COC1=C(OC)C(=O)C(CC=C(C)C)=C(C)C1=O [Coenzyme Q1] | 3.3% | 5% | 5% | 8.3% | 8.3% | 3.3% | 5% | 0% | 0% | 5% | 3.3% | 5% | 0% | 0% | 3.3% | 5% | 0% | 0% | 3.3% | 3.3% | mortality (Coptotermes formosanus [21]): 5%; mortality (Coptotermes formosanus [22]): 0%; mortality (Coptotermes formosanus [23]): 0%; mortality (Coptotermes formosanus [24]): 3.3%; mortality (Coptotermes formosanus [25]): 100%; mortality (Coptotermes formosanus [26]): 100%; mortality (Coptotermes formosanus [27]): 70%; mortality (Coptotermes formosanus [28]): 10%; mortality (Coptotermes formosanus [29]): 3.3%; Activity (Coptotermes formosanus [40]): 95.8 mg; Activity (Coptotermes formosanus [41]): 16.9 mg; mortality (Coptotermes formosanus [31]): 3.3%; mortality (Coptotermes formosanus [32]): 5%; mortality (Coptotermes formosanus [33]): 5%; mortality (Coptotermes formosanus [34]): 8.3%; Activity (Coptotermes formosanus [42]): 98.5 mg; Activity (Coptotermes formosanus [43]): 77.3 mg; Activity (Coptotermes formosanus [44]): 98.1 mg; Activity (Coptotermes formosanus [45]): 101.6 mg
